Data published in ChEMBL document CHEMBL5365545, “Synthesis and Optimization of 1-Substituted Imidazo[4,5-c]quinoline TLR7 Agonists” (ACS Med Chem Lett, 2023).
Calls of active or inactive are those of the source. The rule behind the calls is not given here.

Test system: not listed separately
Test: Apparent permeability of the compound at 200 uM incubated for 5 hrs by PAMPA assay
Assay type: ADME
Conditions: not given
In short: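 PAMPA using an artificial lipid/oil/lipid trilayer membrane separating donor and acceptor wells. Compound was quantified by absorbance at 280 nm, or at 320 nm for some compounds. Runs were in triplicate, and the reported values are averages of three experiments.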

SMILES | Papp at 5 h, 200 µM [×10⁻⁶ cm/s]
CCCCc1nc2c(N)nc3ccccc3c2n1Cc1cccc(O)c1 | 0.98
CCCCc1nc2c(N)nc3ccccc3c2n1Cc1ccc(NC(=O)OC(C)C)cc1 | 5.12
CCCCc1nc2c(N)nc3ccccc3c2n1Cc1ccc(NC(=O)CCCNC(=O)OC(C)(C)C)cc1 | 1.33
CCCCc1nc2c(N)nc3ccccc3c2n1Cc1ccc(NC(=O)CCNC(=O)OC(C)(C)C)cc1 | 0.434
CCCCc1nc2c(N)nc3ccccc3c2n1Cc1cccc(N)c1 | 5.26
CCCCc1nc2c(N)nc3ccccc3c2n1Cc1ccc(NC(=O)CCCCCN)cc1 | 0.436
CCCCc1nc2c(N)nc3ccccc3c2n1Cc1ccc(NC(=O)CCCN)cc1 | 0.159
CCCCc1nc2c(N)nc3ccccc3c2n1Cc1ccc(NC(=O)CCCCN)cc1 | 0.838
CCCCc1nc2c(N)nc3ccccc3c2n1Cc1ccc(N)cc1 | 8.51
CCCCc1nc2c(N)nc3ccccc3c2n1Cc1ccc(NC(C)=O)cc1 | 3.45
CCCCc1nc2c(N)nc3ccccc3c2n1Cc1cccc(OC)c1 | 2.5
CCCCc1nc2c(N)nc3ccccc3c2n1Cc1ccc(NC(=O)CCCCCNC(=O)OC(C)(C)C)cc1 | 1.91
CCCCc1nc2c(N)nc3ccccc3c2n1Cc1ccc(NC(=O)CN)cc1 | 0.834
CCCCc1nc2c(N)nc3ccccc3c2n1Cc1ccc(O)cc1 | 3.06
CCCCc1nc2c(N)nc3ccccc3c2n1Cc1ccc(NC(=O)CCCCNC(=O)OC(C)(C)C)cc1 | 1.95
CCCCc1nc2c(N)nc3ccccc3c2n1Cc1ccc(OC)cc1 | 4.01
CCCCc1nc2c(N)nc3ccccc3c2n1Cc1ccc(NC(=O)OCC)cc1 | 8.78
CCOCc1nc2c(N)nc3ccccc3c2n1CC(C)(C)O [RESIQUIMOD] | 5.3
CCCCOC(=O)Cc1ccc(Cn2c(CCCC)nc3c(N)nc4ccccc4c32)cc1 | 14.2
CCCCc1nc2c(N)nc3ccccc3c2n1Cc1ccc(NC(=O)CCN)cc1 | 0.131
CCCCc1nc2c(N)nc3ccccc3c2n1Cc1ccc(NC(=O)CNC(=O)OC(C)(C)C)cc1 | 4.48
CCCCc1nc2c(N)nc3ccccc3c2n1Cc1cccc(NC(=O)OC(C)(C)C)c1 | 1.24
CCCCC(=O)Nc1ccc(Cn2c(CCCC)nc3c(N)nc4ccccc4c32)cc1 | 1.59

Molecular target: T1, Toll-like receptor 8 (Homo sapiens) (UniProt Q9NR97)
T1 sequence (whole entry): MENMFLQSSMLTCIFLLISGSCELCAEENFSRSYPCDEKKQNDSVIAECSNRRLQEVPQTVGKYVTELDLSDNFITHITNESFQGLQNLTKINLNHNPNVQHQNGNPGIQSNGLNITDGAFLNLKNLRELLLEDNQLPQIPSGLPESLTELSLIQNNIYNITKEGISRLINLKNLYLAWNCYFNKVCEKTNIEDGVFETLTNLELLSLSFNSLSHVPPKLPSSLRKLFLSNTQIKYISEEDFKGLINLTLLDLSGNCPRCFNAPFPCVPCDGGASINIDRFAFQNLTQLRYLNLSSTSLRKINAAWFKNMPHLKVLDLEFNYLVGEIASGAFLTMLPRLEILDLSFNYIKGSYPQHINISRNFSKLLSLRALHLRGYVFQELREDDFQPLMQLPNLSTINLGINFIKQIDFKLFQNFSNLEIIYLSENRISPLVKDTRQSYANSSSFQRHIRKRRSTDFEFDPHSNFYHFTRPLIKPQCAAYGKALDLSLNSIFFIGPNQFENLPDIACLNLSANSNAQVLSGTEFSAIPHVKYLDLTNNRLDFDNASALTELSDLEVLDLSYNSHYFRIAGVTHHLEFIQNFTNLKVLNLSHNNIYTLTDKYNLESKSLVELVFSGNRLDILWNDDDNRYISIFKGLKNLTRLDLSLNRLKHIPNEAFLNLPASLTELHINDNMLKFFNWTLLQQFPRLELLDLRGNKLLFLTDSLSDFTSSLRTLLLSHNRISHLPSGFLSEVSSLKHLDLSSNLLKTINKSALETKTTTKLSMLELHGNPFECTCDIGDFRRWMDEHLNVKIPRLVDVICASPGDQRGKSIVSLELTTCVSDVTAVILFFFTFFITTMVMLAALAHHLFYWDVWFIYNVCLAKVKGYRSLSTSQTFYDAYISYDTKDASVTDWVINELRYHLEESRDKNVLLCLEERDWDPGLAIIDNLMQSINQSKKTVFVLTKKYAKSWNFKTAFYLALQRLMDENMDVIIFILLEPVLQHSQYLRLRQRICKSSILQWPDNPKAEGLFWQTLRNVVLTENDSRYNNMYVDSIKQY
Test: Agonist activity at TLR8 in GM-CSF induced human MDM cells assessed as increase in IL-6 release at 80 to 2000 nM measured after 6 hrs
Assay type: cell-based
Conditions: filed as agonist, dose 80-2000 nM

SMILES | Activity
CCCN(CCC)C(=O)C1=Cc2ccc(-c3ccc(C(=O)N4CCCC4)cc3)cc2N=C(N)C1 | Active

Molecular target: T2, Toll-like receptor 7 (Homo sapiens, UniProt Q9NYK1)
T2 sequence (Q9NYK1 whole entry): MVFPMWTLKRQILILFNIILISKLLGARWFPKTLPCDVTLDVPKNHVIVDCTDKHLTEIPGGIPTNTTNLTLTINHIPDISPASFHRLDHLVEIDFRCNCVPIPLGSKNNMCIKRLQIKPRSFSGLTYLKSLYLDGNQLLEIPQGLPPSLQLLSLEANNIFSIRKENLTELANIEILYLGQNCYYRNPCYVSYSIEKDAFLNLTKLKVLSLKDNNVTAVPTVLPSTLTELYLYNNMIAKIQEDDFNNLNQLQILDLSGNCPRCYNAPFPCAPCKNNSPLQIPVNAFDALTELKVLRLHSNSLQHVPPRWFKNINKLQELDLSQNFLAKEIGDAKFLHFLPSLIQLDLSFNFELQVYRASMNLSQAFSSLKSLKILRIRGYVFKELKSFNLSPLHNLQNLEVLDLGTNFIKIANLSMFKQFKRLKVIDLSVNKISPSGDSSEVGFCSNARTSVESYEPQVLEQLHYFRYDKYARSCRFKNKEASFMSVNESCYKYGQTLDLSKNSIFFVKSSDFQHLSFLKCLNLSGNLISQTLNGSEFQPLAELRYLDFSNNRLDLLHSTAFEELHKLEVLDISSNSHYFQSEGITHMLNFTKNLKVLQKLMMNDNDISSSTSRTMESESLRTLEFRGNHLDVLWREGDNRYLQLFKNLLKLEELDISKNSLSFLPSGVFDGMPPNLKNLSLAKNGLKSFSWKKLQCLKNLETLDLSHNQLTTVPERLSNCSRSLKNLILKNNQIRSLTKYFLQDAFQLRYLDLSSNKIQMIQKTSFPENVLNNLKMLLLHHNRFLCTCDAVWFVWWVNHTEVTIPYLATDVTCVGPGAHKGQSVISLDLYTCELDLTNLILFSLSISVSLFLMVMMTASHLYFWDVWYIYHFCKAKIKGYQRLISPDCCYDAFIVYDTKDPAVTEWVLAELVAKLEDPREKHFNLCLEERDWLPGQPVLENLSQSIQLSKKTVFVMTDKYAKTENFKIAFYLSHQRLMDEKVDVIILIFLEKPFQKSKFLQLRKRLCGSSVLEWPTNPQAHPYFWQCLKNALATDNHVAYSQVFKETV
Test: Agonist activity at TLR7 in human Ramos-blue cells assessed as increase in NFkappaB activation incubated for 72 hrs by quanti-blue/SEAP reporter gene based assay
Assay type: cell-based
Conditions: not given

SMILES | EC50 [nM]
CCCCc1nc2c(N)nc3ccccc3c2n1Cc1ccc(N)cc1 | 69
CCCCc1nc2c(N)nc3ccccc3c2n1Cc1ccc(OC)cc1 | 232

Molecular target: T1, Toll-like receptor 8 (Homo sapiens)
Test: Agonist activity at TLR8 in GM-CSF induced human MDM cells assessed as increase in TNFalpha release at 80 to 2000 nM measured after 6 hrs
Assay type: cell-based
Conditions: filed as agonist, dose 80-2000 nM

SMILES | Activity
CCCN(CCC)C(=O)C1=Cc2ccc(-c3ccc(C(=O)N4CCCC4)cc3)cc2N=C(N)C1 | Active
